Residues, ends and D or L forms follow the SMILES beside them.
Assays:
Lethal factor [1] = molecular target: T1, Lethal factor (Bacillus anthracis, UniProt P15917); assay: Non-competitive inhibition of Bacillus anthracis lethal factor protease using substrate containing CyPet and YPet linked by RRKKVYPYPMEGTIA sequence preincubated for 30 mins followed by substrate addition measured every 2 mins for 3 hrs by FRET assay
T1 sequence (P15917 whole entry): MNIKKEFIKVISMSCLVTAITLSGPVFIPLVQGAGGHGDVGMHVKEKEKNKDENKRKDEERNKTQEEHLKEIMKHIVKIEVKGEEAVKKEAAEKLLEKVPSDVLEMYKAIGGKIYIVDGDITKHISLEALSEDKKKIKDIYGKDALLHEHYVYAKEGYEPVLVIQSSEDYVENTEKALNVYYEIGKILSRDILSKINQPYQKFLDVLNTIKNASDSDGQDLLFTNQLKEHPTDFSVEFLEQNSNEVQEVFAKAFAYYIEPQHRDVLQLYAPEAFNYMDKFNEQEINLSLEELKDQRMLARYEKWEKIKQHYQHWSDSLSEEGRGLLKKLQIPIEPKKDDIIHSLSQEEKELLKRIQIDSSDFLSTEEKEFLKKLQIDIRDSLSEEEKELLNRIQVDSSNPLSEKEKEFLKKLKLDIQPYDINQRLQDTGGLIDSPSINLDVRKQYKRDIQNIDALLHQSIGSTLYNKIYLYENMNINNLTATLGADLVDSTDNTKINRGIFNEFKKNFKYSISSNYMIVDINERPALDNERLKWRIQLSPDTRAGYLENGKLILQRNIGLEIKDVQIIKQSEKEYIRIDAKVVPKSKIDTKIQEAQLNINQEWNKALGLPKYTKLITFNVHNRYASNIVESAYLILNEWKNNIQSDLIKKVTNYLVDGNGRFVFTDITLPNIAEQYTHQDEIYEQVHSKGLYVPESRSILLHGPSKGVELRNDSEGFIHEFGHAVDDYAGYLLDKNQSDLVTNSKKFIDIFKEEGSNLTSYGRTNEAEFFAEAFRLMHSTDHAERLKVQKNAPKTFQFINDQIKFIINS
Method in brief: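 Ki was derived from the IC50 with the non-competitive tight-binding relation Ki = IC50 − E0/2, where E0 is the enzyme concentration (50 nM LF). The IC50 comes from the FRET assay: pH 7.2 Ca/Mg/Zn phosphate–NaCl buffer, inhibitor 1 nM–10 μM, 10 nM substrate, 405 nm excitation, 535 nm read, initial velocities fitted to a variable-slope curve.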

Lethal factor [2] = molecular target: T1, Lethal factor; assay: Inhibition of Bacillus anthracis lethal factor protease using substrate containing CyPet and YPet linked by RRKKVYPYPMEGTIA sequence preincubated for 30 mins followed by substrate addition measured every 2 mins for 3 hrs by FRET assay
Method in brief: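 Purified LF (50 nM) in pH 7.2 buffer (10 μM CaCl2, 10 μM MgCl2, 20 μM ZnCl2, 20 mM sodium phosphate, 100 mM NaCl) preincubated at room temperature with inhibitor (1 nM–10 μM). FRET substrate added to 10 nM final. Read at 405 nm excitation, 535 nm intensity ratio It/I0. Initial velocities were normalised to uninhibited LF, and IC50 came from a variable-slope log(inhibitor)–response fit.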

| Compound | Ki (Lethal factor [1]) [nM] | IC50 (Lethal factor [2]) [nM] |
| --- | --- | --- |
| CC[C@H](C)[C@H](NC(=O)[C@H](CS)NC(=O)[C@H](CCCNC(=N)N)NC(=O)[C@H](CS)NC(=O)[C@@H](NC(=O)CNC(=O)[C@H](Cc1cnc[nH]1)NC(=O)[C@H](CC(C)C)NC(=O)[C@H](CS)NC(=O)[C@H](C)NC(=O)[C@H](CS)NC(=O)[C@H](CCCNC(=N)N)NC(=O)[C@H](CS)NC(=O)[C@H](Cc1ccccc1)NC(=O)CN)C(C)C)C(=O)N[C@@H](CS)C(=O)N[C@H](C(=O)N[C@@H](CCCNC(=N)N)C(=O)O)[C@@H](C)O (H-GFCRCACLHGVCRCICTR-OH) | 946 | 971 |
| CC[C@H](C)[C@H](NC(=O)[C@H](CS)NC(=O)[C@H](CC(=O)O)NC(=O)[C@H](CS)NC(=O)[C@H](CO)NC(=O)[C@H](CO)NC(=O)[C@H](CCCNC(=N)N)NC(=O)CNC(=O)[C@H](CS)NC(=O)[C@H](Cc1ccccc1)NC(=O)[C@H](CS)NC(=O)[C@H](CCCNC(=N)N)NC(=O)[C@H](CS)NC(=O)[C@H](Cc1ccccc1)NC(=O)CN)C(=O)N[C@@H](CS)C(=O)N[C@H](C(=O)N[C@@H](CCCNC(=N)N)C(=O)O)[C@@H](C)O (H-GFCRCFCGRSSCDCICTR-OH) | 1170 | 1200 |
| CC[C@H](C)[C@H](NC(=O)[C@H](CS)NC(=O)[C@H](CCCNC(=N)N)NC(=O)[C@H](CS)NC(=O)[C@@H](NC(=O)CNC(=O)[C@H](CCCNC(=N)N)NC(=O)[C@H](CCCNC(=N)N)NC(=O)[C@H](CS)NC(=O)[C@H](CC(C)C)NC(=O)[C@H](CS)NC(=O)[C@H](CCCNC(=N)N)NC(=O)[C@H](CS)NC(=O)[C@H](Cc1ccccc1)NC(=O)CN)C(C)C)C(=O)N[C@@H](CS)C(=O)N[C@H](C(=O)N[C@@H](CCCNC(=N)N)C(=O)O)[C@@H](C)O (H-GFCRCLCRRGVCRCICTR-OH) | 381 | 406 |
| CC[C@H](C)[C@H](NC(=O)[C@H](CS)NC(=O)[C@H](Cc1c[nH]c2ccccc12)NC(=O)[C@H](CS)NC(=O)CNC(=O)[C@H](Cc1ccc(O)cc1)NC(=O)[C@H](CCCNC(=N)N)NC(=O)[C@H](CO)NC(=O)[C@H](CS)NC(=O)[C@@H]1CCCN1C(=O)[C@H](CS)NC(=O)[C@H](CCCNC(=N)N)NC(=O)[C@H](CS)NC(=O)[C@H](Cc1ccccc1)NC(=O)CN)C(=O)N[C@@H](CS)C(=O)N[C@H](C(=O)N[C@@H](CCCNC(=N)N)C(=O)O)[C@@H](C)O (H-GFCRCPCSRYGCWCICTR-OH) | 946 | 971 |
